Source: PubChem BioAssay (several laboratories)
The list is not random: actives were taken first. Their share in the collection is about 2.2%.
Wee1 degr inh – human Wee1 degradation inhibition, primary screen; P30291; HeLa Luc-Wee1K328M stability, luciferase luminescence; 100% = proteasome inhibitor MG132 effect; reporter increase, % at 5 µM; 220,000 compounds, 1.2% hits; AID 1321;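 active = activation above the mean of all tested compounds plus 3 SD, set per screening run, cut at about 8.8% in these data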;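 also: cells exposed to compound for 20 h before luminescence read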
Target sequence (P30291 whole entry K328M): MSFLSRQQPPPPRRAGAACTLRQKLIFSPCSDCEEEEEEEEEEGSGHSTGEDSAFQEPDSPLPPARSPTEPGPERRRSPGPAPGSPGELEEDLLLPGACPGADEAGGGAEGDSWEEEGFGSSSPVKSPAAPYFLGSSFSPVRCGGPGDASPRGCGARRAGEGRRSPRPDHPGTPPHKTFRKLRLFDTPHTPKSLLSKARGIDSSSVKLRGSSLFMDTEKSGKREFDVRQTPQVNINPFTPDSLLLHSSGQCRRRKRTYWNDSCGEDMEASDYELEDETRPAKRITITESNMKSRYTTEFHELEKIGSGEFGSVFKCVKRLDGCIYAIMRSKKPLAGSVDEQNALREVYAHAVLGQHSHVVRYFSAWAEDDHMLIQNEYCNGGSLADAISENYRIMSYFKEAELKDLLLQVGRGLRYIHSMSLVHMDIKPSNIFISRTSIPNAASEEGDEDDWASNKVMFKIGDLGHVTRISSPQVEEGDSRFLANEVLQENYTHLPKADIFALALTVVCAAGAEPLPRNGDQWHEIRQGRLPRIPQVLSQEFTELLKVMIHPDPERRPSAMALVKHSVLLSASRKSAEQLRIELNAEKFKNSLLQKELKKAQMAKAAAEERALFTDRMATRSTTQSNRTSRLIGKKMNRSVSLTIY
Insulin prom inh – TRM-6 insulin promoter activity inhibition. TRM-6 cells, insulin promoter-eGFP reporter, imaging; reporter expression induced with tamoxifen. inhibition, % at 2 µM. 130,000 compounds, 0.9% hits;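 active = inhibition above the mean plus 3 SD, with well images judged a real hit on visual review, cut at about 60% in these data, passing the limit was not always enough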
Ins promoter up – MIN6 insulin promoter up-regulation; MIN6 insulin promoter-GFP reporter, high-content imaging; active compounds read high; z-score at 5 µM; 190,000 compounds, 0.3% hits; AID 1625;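 active = z-score above 3 at 5 µM with at least 500 cells counted in the well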
RBBP9 inhibitor – blocks human serine hydrolase RBBP9; AID 1515; recombinant RBBP9, FP-Rh probe fluorescence polarization; inhibition, % at 7.94 µM; 220,000 compounds, 0.2% hits; O75884;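 active = inhibition above the campaign mean of all tested compounds plus 3 SD, cut at about 14% in these data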
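System: RBBP9 protein / Quantity: 2.5 µM RBBP9 dispensing solution, before mixing / Also added: Serine-hydrolase probe FP-Rh, 375 nM pre-mixing / Dosing: 7.94 µM single dose, 0.794% DMSO / Timing: enzyme-compound preincubation 30 min, then probe labeling 45 min, 25 °C / Signal: FP readout at 525/598 nm / Controls: DMSO-treated enzyme wells and wells lacking RBBP9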
Hsp70 activator – transcriptional activators of Hsp70; activation, % at 10 µM; HeLa Hsp70 promoter luciferase reporter, luminescence; scaled: vehicle 0, proteasome-inhibitor control 100%; AID 1203; 200,000 compounds, 0.04% hits;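 active = activation above the mean across all tested compounds plus 3 SD, cutoff set per campaign, cut at about 5.5% in these data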
Mdm2 ligase inh – blocks human Mdm2 ubiquitin ligase activity; cell-based MDM2 ubiquitination luciferase reporter, 2 h; 0 = plate control, 100 = twice control, blank-subtracted; Q00987; signal enhancement, % at 5 µM; 210,000 compounds, 0.11% hits;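 active = signal enhancement of 30% or more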;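 also: luminescence tracks abundance of the self-degrading MDM2-luciferase fusion protein; higher signal means inhibition of MDM2 E3 ligase activity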
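Assay system: stable mammalian line carrying autodegrading MDM2–luciferase fusion reporter; Input: 2000 cells in each well; Compound dosing: single-point 5 µM; Schedule: 2 h compound exposure at 37 °C; Signal: SteadyLite luciferase luminescence after 15 min room-temperature reagent incubation; Evaluation: % luminescence enhancement versus blank-corrected plate control mean; Benchmarks: plate controls and plate blanks.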
Each line names hits and unclear results; the compound was inactive in the other large screens; ! = not active in a repeat.

Cc1ccccc1NC(=S)N(Cc1ccco1)C(C)c1ccccn1 (stereo not given)	none (no result: Insulin prom inh, Mdm2 ligase inh)
COc1ccc(OC)c(-c2cc(C(F)(F)F)c3c(n2)sc2c(O)cc(=O)[nH]c23)c1	none
CCOc1ccc(CC(=O)OCn2nnc3ccccc3c2=O)cc1	none
COc1cccc(CN(C)Cc2nc(Cc3ccccc3Cl)no2)c1	none (no result: Insulin prom inh)
N#C/C(=C(/O)COC(=O)c1ccc(O)cc1)c1nc2ccccc2[nH]1	Wee1 degr inh 8.9 (no result: Insulin prom inh, Hsp70 activator)
Cc1nnsc1C(=O)NNc1c(Cl)cccc1Cl	Wee1 degr inh 9.0 (no result: Insulin prom inh, Hsp70 activator)
CC(NC(=O)COC(=O)c1ccc([N+](=O)[O-])s1)c1ccccc1 (stereo not given)	Wee1 degr inh 8.9 (no result: Insulin prom inh)
Cc1cc(=O)n2[nH]cc(C(=O)O)c2n1	none (no result: Mdm2 ligase inh)
O=C(NCC1CCCO1)C1CCN(S(=O)(=O)N2CCCC2)CC1 (stereo not given)	Ins promoter up 3.6 (no result: Insulin prom inh)
CC(O)C(=O)NCCOCCOCCNC(=O)C(C)O (stereo not given)	Wee1 degr inh 9.5
CC(=O)OC[C@H]1O[C@@H](O/N=C/C[C@@H]2C=C[C@H](OC(C)=O)[C@@H](COC(C)=O)O2)[C@H](OC(C)=O)[C@@H](OC(C)=O)[C@@H]1OC(C)=O	none (no result: Mdm2 ligase inh)
COc1ccc(CC(=O)NNS(=O)(=O)c2ccc(F)cc2)cc1OC	Wee1 degr inh 8.9
CC(=O)Nc1ccc(N2CCc3c(C)c(C#N)c4nc5ccccc5n4c32)cc1	Ins promoter up 3.8
COC(=O)c1sc2ccccc2c1-n1cccc1C(=O)C(=O)Nc1ccc(F)cc1	Ins promoter up 5.4
O=[N+]([O-])c1ccc(O)c(C2=NNC(c3ccccc3F)C2)c1 (stereo not given)	Wee1 degr inh 9.6 (no result: Insulin prom inh, Hsp70 activator)
CCOC(=O)N1CCN(CC(=O)Nc2ccc(Oc3ccccc3)cc2)CC1	none
CCn1cc(C(=O)NCCN(C)CCc2ccccc2)c(=O)c2cc(S(=O)(=O)N(C)C)ccc21	Ins promoter up 3.9
Fc1ccccc1-c1nc2ccccc2[nH]1	none (no result: Insulin prom inh)
COC(=O)c1ccc(CN2CCN(C(C)C)C(CCO)C2)cc1 (stereo not given)	none (no result: Ins promoter up)
Cc1cccc(NC(=S)N(Cc2ccc(Br)cc2)Cc2ccc(C(=O)O)cc2)c1	none (no result: Insulin prom inh)
Cc1ccc(SCC2=NN(c3nc(C)cc(C)n3)C(=O)C2)cc1	Insulin prom inh 67
CCc1nc(Nc2ccc3c(c2)OCCO3)c2oc3ccccc3c2n1	Insulin prom inh 86 (no result: Mdm2 ligase inh)
O=C(/C=C/c1ccc([N+](=O)[O-])cc1)Nc1ncc([N+](=O)[O-])s1	Wee1 degr inh 22 (no result: Insulin prom inh)
CCC(=O)Nc1ccc2c(c1)nc1n2CCSC1	none (no result: Insulin prom inh)
Cc1ccc(C2CC(=O)NC(SCc3ccccc3)=C2C#N)o1 (stereo not given)	Ins promoter up 3.4 (no result: Insulin prom inh)
N#Cc1ccc2c(c1)nc1ccccn12	Insulin prom inh 79
O=C(NCc1ccccn1)C1CCN(Cc2cnn(-c3ccccc3)c2-n2cccc2)CC1	none
O=C(c1ccccc1F)N(Cc1ccc2c(c1)OCO2)Cc1cc2cc3c(cc2n2nnnc12)OCO3	none
Nc1nonc1NC(=O)CSc1ncccc1C(=O)O	Wee1 degr inh 14
N#CC1=C(SCC(=O)c2ccccc2)NC2=C(C(=O)CCC2)C1c1ccco1 (stereo not given)	Wee1 degr inh 9.8
Cc1ccc(NC(=O)N2CCN(C/C=C/c3ccccc3)CC2)cc1	none (no result: Insulin prom inh)
COc1ccc(NC(=O)c2ccco2)cc1NC(=O)c1ccc(Br)o1	Insulin prom inh 73
CN1/C(=C/C2CC(=O)NC2=O)C(C)(C)c2ccccc21 (stereo not given)	Wee1 degr inh 13 (no result: Insulin prom inh, Ins promoter up)
CCOC(=O)/C(=C/C=C1\Sc2cc(OCC)c(OCC)cc2N1CC)C(C)=O	Ins promoter up 16.2
Cn1c(C(=O)NCCOc2ccccc2Cl)cc(=O)n(C)c1=O	none
CC1=NN(c2ccccc2)C(=O)/C1=C\c1cn(-c2ccccc2)nc1C	none (no result: Ins promoter up)
O=C(NN=C1CCN(Cc2ccccc2)CC1)c1cccc(S(=O)(=O)Nc2ccccc2Cl)c1	Ins promoter up 3
Cc1ccccc1OCCNC(=O)c1ccc2ccccc2n1	Wee1 degr inh 9.6
CC(C)n1cc(/C(N)=N/O)c(=O)n(Cc2ccccc2)c1=O	none (no result: Insulin prom inh, Hsp70 activator)
COc1cccc(C(=O)OCc2ccccc2C#N)c1O	none (no result: Insulin prom inh)
CCN(CC)S(=O)(=O)c1cccc(-c2nnc(SCc3nc4ccccc4s3)o2)c1	Insulin prom inh 87 (no result: Ins promoter up)
CCOCC(=O)Nc1cccc(SC)c1	none (no result: Insulin prom inh)
CNC(=O)COC(=O)c1ccc(Cl)c(S(=O)(=O)N2CCCC2)c1	Wee1 degr inh 10
CCOC(=O)c1[nH]c(C)c(C(=O)c2ccc(C)cc2)c1C	Wee1 degr inh 9.5
COc1ccccc1-c1cc(C(=O)N/N=C/c2cccs2)c2ccccc2n1	Wee1 degr inh 10 (no result: Ins promoter up)
Cc1ccc2c(c1)sc1nc(=O)n(-c3ccccc3)c(=O)n12	Wee1 degr inh 9.0 (no result: Insulin prom inh, Hsp70 activator)
CCN(CC)c1ccc(/C=C2\CCC(/C=C(\C#N)C(=O)Nc3ccccc3F)=C2N2CCOCC2)cc1	none
COc1cc(C(=O)NCCOc2ccc(F)cc2)c(Br)c(OC)c1OC	none
CC(C)C(=O)NC(NC(=S)Nc1cccc2cccnc12)C(Cl)(Cl)Cl (stereo not given)	none
COc1cccc(NC(=O)Cc2ccccc2)c1	Insulin prom inh 73
COC(=O)/C(C#N)=C1/C=Cc2ccccc2N1C	Insulin prom inh 81 (no result: Ins promoter up)
Cc1ccccc1N1CC(=O)N(c2ccccc2C)CC1=O	none
CCCCCn1c(SCCc2ccccc2)nc2c1c(=O)[nH]c(=O)n2C	none
Cc1ccc(C(=O)CSc2nnnn2Cc2ccccc2)cc1C	none (no result: Insulin prom inh, Hsp70 activator, Mdm2 ligase inh)
Cc1cccc(-c2cc(N)n(-c3ccccc3)n2)c1	none (no result: Insulin prom inh)
COc1ccc(C(=O)Nc2cccc(C(=O)NCc3ccco3)c2)cc1	Insulin prom inh 66.7 (no result: Ins promoter up)
N#Cc1cnn2c(-c3cccc(C(F)(F)F)c3)ccnc12	none (no result: Insulin prom inh, Hsp70 activator)
CCN1CCN(Cc2nc3c(c(=O)n(C)c(=O)n3C)n2C(C)C(C)=O)CC1 (stereo not given)	Mdm2 ligase inh 31
CCOC(=O)c1[nH]c2ccccc2c1NC(=O)c1ccc(S(=O)(=O)N2CCCC2)cc1	none (no result: Mdm2 ligase inh)
Cc1ccnc2nc(C(=O)OCC(=O)NCCc3ccccc3)nn12	Insulin prom inh 73
CC1CN(c2cc(-c3ccccc3)c3ccccc3n2)CC(C)O1 (stereo not given)	none
Cc1cccc(C)c1NC(=O)C1=C(O)c2sccc2N(C)S1(=O)=O	none
O=C(O)COc1ccccc1/C=N/NC(=O)c1cccc(S(=O)(=O)N2CCOCC2)c1	none (no result: Insulin prom inh, Ins promoter up)
Cc1cc(N2CCN(C(=O)c3ccco3)CC2)n2nc(-c3cccc(Cl)c3)cc2n1	Wee1 degr inh 9.2 (no result: Insulin prom inh)
O=C(CN1C(=O)NC(CCc2ccccc2)C1=O)NC1CC1 (stereo not given)	Wee1 degr inh 11
S=C(Nc1ccccc1)N1CCN(C/C=C/c2ccccc2)CC1	Wee1 degr inh 10 (no result: Insulin prom inh)
